Calls of active or inactive are those of the source. The calls are words filed in the database; no cut-off is given here.
Tests used:
Escherichia coli [1] = assay: Bactericidal activity against Escherichia coli ATCC 25922 assessed as time required to kill late exponential phase at 12 to 16 ug/ml by time kill assay; type: functional
Staphylococcus aureus [2] = assay: Bactericidal activity against Staphylococcus aureus ATCC 29213 assessed as time required to kill late exponential phase at 6 to 8 ug/ml by time kill assay; type: functional
Procedure, shortened: (§1)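 Overnight culture diluted 1:10,000 in MHB and shaken at 37 °C, 225 rpm, for 2 h (early exponential) or 5 h (late exponential), then exposed to compound at 6× and 8× MIC in tubes at 37 °C, 225 rpm. Samples (100 µL) taken at intervals, pelleted, resuspended in PBS, and ten-fold dilutions plated on MHA overnight at 37 °C for CFU/mL. Biological replicates.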

Escherichia coli [3] = assay: Antibiofilm activity against Escherichia coli ATCC 25922 assessed as bacterial cell viability in biofilm at 8 ug/ml after 24 hrs (reference value: 25.9 log10CFU/ml); type: functional
Procedure, shortened: (§2)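 Mid-log cells at ~10⁵ CFU/mL grown stationary in 96-well plates (S. aureus in MHB for 24 h; E. coli in M9 with 0.02% casamino acids and 0.5% glycerol for 72 h). After washing, biofilms exposed 24 h at 37 °C to 2-128 µg/mL; detached with trypsin-EDTA, serially plated, viability given as log10 CFU/well against an untreated control.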

Escherichia coli [4] = assay: Antibiofilm activity against Escherichia coli ATCC 25922 after 24 hrs by turbidity method; type: functional
Procedure, shortened: (§3)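 MBEC: biofilms grown 24 h at 37 °C from 1:1000-diluted exponential-phase culture; planktonic cells removed, twofold dilutions in fresh medium added for 24 h at 37 °C, then fresh medium alone for 24 h recovery. MBEC is the lowest concentration with no visible turbidity.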

Escherichia coli [5] = assay: Antibiofilm activity against Escherichia coli ATCC 25922 assessed as bacterial cell viability in biofilm at 2 ug/ml after 24 hrs (reference value: 25.9 log10CFU/ml); type: functional; procedure, shortened: as §2
Escherichia coli [6] = assay: Antibiofilm activity against Escherichia coli ATCC 25922 assessed as bacterial cell viability in biofilm at 4 ug/ml after 24 hrs (reference value: 25.9 log10CFU/ml); type: functional; procedure, shortened: as §2
Staphylococcus aureus [7] = assay: Antibiofilm activity against Staphylococcus aureus ATCC 29213 after 24 hrs by crystal violet staining method; type: functional
Procedure, shortened: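 MBIC: twofold dilutions in MHB inoculated with 1:1000-diluted exponential-phase culture (10⁸ CFU/mL), 24 h at 37 °C. Wells rinsed, stained 10 min with 0.1% crystal violet, dye dissolved in ethanol, OD540 read; MBIC80 taken from dose–response versus untreated wells.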

Staphylococcus aureus [8] = assay: Antibiofilm activity against Staphylococcus aureus ATCC 29213 after 24 hrs by turbidity method; type: functional; procedure, shortened: as §3
Staphylococcus aureus [9] = assay: Antibiofilm activity against Staphylococcus aureus ATCC 29213 assessed as bacterial cell viability in biofilm at 4 ug/ml after 24 hrs (reference value: 21.9 log10CFU/ml); type: functional; procedure, shortened: as §2
Escherichia coli [10] = assay: Antibiofilm activity against Escherichia coli ATCC 25922 assessed as bacterial cell viability in biofilm at 16 ug/ml after 24 hrs (reference value: 25.9 log10CFU/ml); type: functional; procedure, shortened: as §2
Staphylococcus aureus [11] = assay: Antibiofilm activity against Staphylococcus aureus ATCC 29213 assessed as bacterial cell viability in biofilm at 2 ug/ml after 24 hrs (reference value: 21.9 log10CFU/ml); type: functional; procedure, shortened: as §2
Staphylococcus aureus [12] = assay: Bactericidal activity against Staphylococcus aureus ATCC 29213 assessed as time required to kill early exponential phase at 6 ug/ml by time kill assay; type: functional; procedure, shortened: as §1
Escherichia coli [13] = assay: Antibiofilm activity against Escherichia coli ATCC 25922 at 8 to 128 ug/ml after 72 hrs by crystal violet staining based assay; type: functional, organism-based
Procedure, shortened: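 Biofilms grown in 24-well plates for about 72 h at 37 °C, treated, stained with 1.0% crystal violet, rinsed, dried, dye taken up in 95% ethanol for 1 h at room temperature, then photographed.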

Staphylococcus aureus [14] = assay: Antibacterial activity against Staphylococcus aureus ATCC 29213 after 20 serial passages measured after 16 to 20 hrs by broth microdilution method; type: functional, organism-based
Procedure, shortened: (§4)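 Sub-MIC serial passaging: after an initial broth microdilution MIC, cells grown at MIC/2 were transferred into a new MIC assay after each 24 h incubation, for 20 passages. MIC was plotted against days to follow resistance development. Passaging controls were norfloxacin for S. aureus and colistin for E. coli.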

Staphylococcus aureus [15] = assay: Antibiofilm activity against Staphylococcus aureus ATCC 29213 assessed as bacterial cell viability in biofilm at 64 ug/ml after 24 hrs (reference value: 21.9 log10CFU/ml); type: functional; procedure, shortened: as §2
[16] = Selectivity index, ratio of HC50 for sheep RBC to MIC for Escherichia coli ATCC 25922; type: toxicity; conditions: sheep red blood cells (erythrocytes), read-out: Selectivity Index
Procedure, shortened: (§5)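 HC50 from sheep RBC lysis: 5% RBC suspension exposed 1 h at 37 °C to a 5120–10 µg/mL series, with A540 of supernatant scaled to 0.1% Triton X-100. MIC by CLSI broth microdilution in cation-adjusted MHB, ~10^6 CFU/mL, 256–0.5 µg/mL, 37 °C for 16–20 h, duplicates with at least two repeats.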

Staphylococcus aureus [17] = assay: Bactericidal activity against Staphylococcus aureus ATCC 29213 assessed as time required to kill early exponential phase at 8 ug/ml by time kill assay; type: functional; procedure, shortened: as §1
[18] = Selectivity index, ratio of HC50 for sheep RBC to MIC for Staphylococcus aureus ATCC 29213; type: toxicity; conditions: sheep red blood cells (erythrocytes), read-out: Selectivity Index; procedure, shortened: as §5
Escherichia coli [19] = assay: Antibiofilm activity against Escherichia coli ATCC 25922 assessed as bacterial cell viability in biofilm at 32 ug/ml after 24 hrs (reference value: 25.9 log10CFU/ml); type: functional; procedure, shortened: as §2
Escherichia coli [20] = assay: Ratio of MBEC to MIC for Escherichia coli ATCC 25922 after 24 hrs; type: functional
Procedure, shortened: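 For MBEC, biofilms grown 24 h at 37 °C from a 1:1000 dilution of exponential-phase culture, washed, exposed 24 h to two-fold compound dilutions in fresh medium, then recovered 24 h in medium alone; MBEC is the lowest concentration with no turbidity. MIC by CLSI broth microdilution in cation-adjusted MHB, ~10^6 CFU/mL inoculum, 37 °C, 16–20 h.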

Staphylococcus aureus [21] = assay: Antibiofilm activity against Staphylococcus aureus ATCC 29213 assessed as bacterial cell viability in biofilm at 8 ug/ml after 24 hrs (reference value: 21.9 log10CFU/ml); type: functional; procedure, shortened: as §2
Escherichia coli [22] = assay: Antibacterial activity against Escherichia coli ATCC 25922 after 20 serial passages measured after 16 to 20 hrs by broth microdilution method; type: functional, organism-based; procedure, shortened: as §4
Escherichia coli [23] = assay: Bactericidal activity against Escherichia coli ATCC 25922 assessed as time required to kill early exponential phase at 12 to 16 ug/ml by time kill assay; type: functional
Escherichia coli [24] = assay: Antibiofilm activity against Escherichia coli ATCC 25922 assessed as bacterial cell viability in biofilm at 64 ug/ml after 24 hrs (reference value: 25.9 log10CFU/ml); type: functional; procedure, shortened: as §2

Q: With `CCCCCCCCCN(CCCCCCCCC)C(=O)[C@@H](N)CCCCN.Cl.Cl` as the molecule, how does the Time (Escherichia coli [1]) read?
A: Its Time is 1 h.

Q: What about the Time (Staphylococcus aureus [2]) of the same molecule?
A: Its Time is 6 h.

Q: What about the Activity (Escherichia coli [3]) of the same molecule?
A: Its Activity is 8.4 log10CFU.

Q: And the MBEC (Escherichia coli [4])?
A: Its MBEC is 128 µg/mL.

Q: And the Activity (Escherichia coli [5])?
A: The Activity was 24.7 log10CFU.

Q: And the Activity (Escherichia coli [6])?
A: Its Activity is 23.9 log10CFU.

Q: And the MBIC80 (Staphylococcus aureus [7])?
A: Its MBIC80 is 18 µg/mL.

Q: And the MBIC90 (Staphylococcus aureus [7])?
A: The MBIC90 was 26.9 µg/mL.

Q: And the MBEC (Staphylococcus aureus [8])?
A: Its MBEC is 64 µg/mL.

Q: What about the Activity (Staphylococcus aureus [9]) of the same molecule?
A: Its Activity is 18.6 log10CFU.

Q: What about the Activity (Escherichia coli [10]) of the same molecule?
A: The Activity was 4.1 log10CFU.

Q: And the Activity (Staphylococcus aureus [11])?
A: Its Activity is 19.9 log10CFU.

Q: And the Time (Staphylococcus aureus [12])?
A: The Time was 120 min.

Q: What about the Activity (Escherichia coli [13]) of the same molecule?
A: The Activity was “Active”.

Q: What about the Activity (Staphylococcus aureus [14]) of the same molecule?
A: The Activity was “Active”.

Q: And the Activity (Staphylococcus aureus [15])?
A: The Activity was 7.9 log10CFU.

Q: What about the selectivity ratio [16] of the same molecule?
A: The selectivity ratio was 66.5.

Q: What about the Time (Staphylococcus aureus [17]) of the same molecule?
A: The Time was 0.5 h.

Q: What about the selectivity ratio [18] of the same molecule?
A: Its selectivity ratio is 133.

Q: And the Activity (Escherichia coli [19])?
A: Its Activity is 2.1 log10CFU.

Q: What about the Ratio (Escherichia coli [20]) of the same molecule?
A: The Ratio was 64.

Q: And the Activity (Staphylococcus aureus [21])?
A: Its Activity is 11.9 log10CFU.

Q: What about the Activity (Escherichia coli [22]) of the same molecule?
A: The Activity was “Active”.

Q: What about the Time (Escherichia coli [23]) of the same molecule?
A: The Time was 0.5 h.

Q: What about the Activity (Escherichia coli [24]) of the same molecule?
A: The Activity was 0.3 log10CFU.

Reference: ChEMBL document CHEMBL4130549, “Synthesis and bioactivities study of new antibacterial peptide mimics: The dialkyl cationic amphiphiles” (Eur J Med Chem, 2018)
